Assay results reported in ChEMBL document CHEMBL4024710, “Discovery of novel 1,2,3,4-tetrahydrobenzo[4, 5]thieno[2, 3-c]pyridine derivatives as potent and selective CYP17 inhibitors” (Eur J Med Chem, 2017).

Columns and labels:
[1] = target: T1, Steroid 17-alpha-hydroxylase/17,20 lyase (Rattus norvegicus, UniProt P11715); assay: Inhibition of CYP17 in Sprague-Dawley rat testes microsomes using 17-alpha hydroxyprogesterone as substrate and NADPH as cofactor pretreated for 5 mins followed by substrate and cofactor addition after 60 mins by LC/Ms analysis; set-up: species or system Testis
T1 sequence (P11715 whole entry): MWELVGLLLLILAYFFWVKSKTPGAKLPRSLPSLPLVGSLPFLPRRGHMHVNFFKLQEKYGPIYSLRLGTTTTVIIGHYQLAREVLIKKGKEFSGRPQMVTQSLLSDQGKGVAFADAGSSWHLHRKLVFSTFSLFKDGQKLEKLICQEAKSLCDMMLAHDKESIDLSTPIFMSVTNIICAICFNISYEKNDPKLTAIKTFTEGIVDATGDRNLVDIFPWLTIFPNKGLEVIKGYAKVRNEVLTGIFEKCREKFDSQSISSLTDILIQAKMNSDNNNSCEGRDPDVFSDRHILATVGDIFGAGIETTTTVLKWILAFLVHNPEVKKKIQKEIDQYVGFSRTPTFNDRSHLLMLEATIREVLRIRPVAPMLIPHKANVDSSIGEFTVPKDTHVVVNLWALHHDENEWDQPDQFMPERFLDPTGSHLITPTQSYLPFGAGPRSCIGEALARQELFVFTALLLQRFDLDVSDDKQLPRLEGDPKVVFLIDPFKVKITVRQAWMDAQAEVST
Method in brief: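 Rat testis microsomes from male SD rats weighing 220–250 g, prepared at 4 °C by differential centrifugation (9000 g, then 105,000 g pellet). 2 µg protein in 0.05 M phosphate pH 7.5 preincubated with inhibitor 5 min at 25 °C. Started with 10 µM 17α-hydroxyprogesterone plus 4.2 mM NADPH, 60 min at 25 °C, stopped with methanol. Androstenedione measured by LC/MS; IC50 is the mean of at least three experiments.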

[2] = target: T2, Steroid 17-alpha-hydroxylase/17,20 lyase (Homo sapiens, UniProt P05093); assay: Inhibition of recombinant human CYP17 expressed in human A549 cell membranes using 17-alpha hydroxyprogesterone as substrate and NADPH as cofactor pretreated for 5 mins followed by substrate and cofactor addition after 60 mins by LC/MS analysis
T2 sequence (P05093 whole entry): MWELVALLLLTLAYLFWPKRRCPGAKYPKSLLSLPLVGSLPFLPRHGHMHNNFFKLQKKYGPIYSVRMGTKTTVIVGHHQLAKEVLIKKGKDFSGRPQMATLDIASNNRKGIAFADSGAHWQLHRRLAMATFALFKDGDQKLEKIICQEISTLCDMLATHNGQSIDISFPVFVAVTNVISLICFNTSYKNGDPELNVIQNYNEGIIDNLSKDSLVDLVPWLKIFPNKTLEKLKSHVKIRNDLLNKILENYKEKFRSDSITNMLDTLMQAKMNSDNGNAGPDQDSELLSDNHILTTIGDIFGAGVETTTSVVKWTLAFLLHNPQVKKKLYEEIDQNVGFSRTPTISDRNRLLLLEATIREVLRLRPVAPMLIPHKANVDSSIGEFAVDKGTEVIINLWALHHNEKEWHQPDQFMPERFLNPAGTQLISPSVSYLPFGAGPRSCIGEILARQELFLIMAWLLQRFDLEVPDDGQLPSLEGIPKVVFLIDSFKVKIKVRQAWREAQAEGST
Method in brief: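 Enzyme source was purified membranes of A549 cells expressing human CYP17 from an adenoviral vector. 2 µg membrane protein in 0.05 M phosphate pH 7.5 with inhibitor, preincubated 5 min at 25 °C. Reaction started with 10 µM 17α-hydroxyprogesterone and 4.2 mM NADPH, run 60 min at 25 °C, methanol stop. Androstenedione quantified by LC/MS; IC50 is the mean of at least three experiments.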

[3] = target: Cytochrome P450 3A4 (Homo sapiens, UniProt P08684); assay: Inhibition of human hepatic CYP3A4; type: ADME
[4] = target: T3, CYP1A2 (Homo sapiens, UniProt P05177); assay: Inhibition of human hepatic CYP1A2 at 1 uM relative to control; type: ADME
T3 sequence (P05177 whole entry): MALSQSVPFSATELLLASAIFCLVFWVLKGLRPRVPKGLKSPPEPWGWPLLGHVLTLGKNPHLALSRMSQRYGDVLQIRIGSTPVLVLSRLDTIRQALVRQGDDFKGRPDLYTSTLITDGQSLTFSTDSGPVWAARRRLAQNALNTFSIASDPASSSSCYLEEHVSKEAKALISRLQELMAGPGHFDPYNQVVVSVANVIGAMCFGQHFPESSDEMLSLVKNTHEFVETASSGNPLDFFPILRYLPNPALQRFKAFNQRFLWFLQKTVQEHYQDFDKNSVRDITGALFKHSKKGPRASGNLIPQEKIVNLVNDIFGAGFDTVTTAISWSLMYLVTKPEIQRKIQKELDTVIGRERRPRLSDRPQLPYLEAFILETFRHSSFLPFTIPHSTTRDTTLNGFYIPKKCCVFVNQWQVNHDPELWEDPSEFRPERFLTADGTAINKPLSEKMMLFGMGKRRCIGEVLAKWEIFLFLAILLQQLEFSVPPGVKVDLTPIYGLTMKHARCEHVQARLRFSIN

[5] = target: T3, CYP1A2; assay: Inhibition of human hepatic CYP1A2 at 10 uM relative to control; type: ADME
[6] = target: T4, CYP2C9 (Homo sapiens, UniProt P11712); assay: Inhibition of human hepatic CYP2C9 at 1 uM relative to control; type: ADME
[7] = target: T4, CYP2C9; assay: Inhibition of human hepatic CYP2C9 at 10 uM relative to control; type: ADME
[8] = target: T5, CYP2C19 (Homo sapiens, UniProt P33261); assay: Inhibition of human hepatic CYP2C19 at 1 uM relative to control; type: ADME
[9] = target: T5, CYP2C19; assay: Inhibition of human hepatic CYP2C19 at 10 uM relative to control; type: ADME
[10] = target: T6, CYP2D6 (Homo sapiens, UniProt P10635); assay: Inhibition of human hepatic CYP2D6 at 1 uM relative to control; type: ADME
[11] = target: T6, CYP2D6; assay: Inhibition of human hepatic CYP2D6 at 10 uM relative to control; type: ADME

T6 sequence (P10635 whole entry): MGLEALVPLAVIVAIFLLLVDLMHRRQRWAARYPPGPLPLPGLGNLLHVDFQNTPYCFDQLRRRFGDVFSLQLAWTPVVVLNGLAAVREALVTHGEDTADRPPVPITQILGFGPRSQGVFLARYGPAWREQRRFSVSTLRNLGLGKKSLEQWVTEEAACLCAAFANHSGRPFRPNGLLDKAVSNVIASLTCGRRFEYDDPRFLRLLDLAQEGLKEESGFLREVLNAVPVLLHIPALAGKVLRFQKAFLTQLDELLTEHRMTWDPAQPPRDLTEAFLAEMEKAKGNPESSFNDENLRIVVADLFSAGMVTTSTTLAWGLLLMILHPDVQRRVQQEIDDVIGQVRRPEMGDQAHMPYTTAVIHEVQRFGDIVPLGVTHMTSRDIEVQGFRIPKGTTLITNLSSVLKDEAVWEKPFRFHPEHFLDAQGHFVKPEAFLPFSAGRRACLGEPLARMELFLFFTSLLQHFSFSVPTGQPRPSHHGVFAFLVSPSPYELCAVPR
T5 sequence (P33261 whole entry): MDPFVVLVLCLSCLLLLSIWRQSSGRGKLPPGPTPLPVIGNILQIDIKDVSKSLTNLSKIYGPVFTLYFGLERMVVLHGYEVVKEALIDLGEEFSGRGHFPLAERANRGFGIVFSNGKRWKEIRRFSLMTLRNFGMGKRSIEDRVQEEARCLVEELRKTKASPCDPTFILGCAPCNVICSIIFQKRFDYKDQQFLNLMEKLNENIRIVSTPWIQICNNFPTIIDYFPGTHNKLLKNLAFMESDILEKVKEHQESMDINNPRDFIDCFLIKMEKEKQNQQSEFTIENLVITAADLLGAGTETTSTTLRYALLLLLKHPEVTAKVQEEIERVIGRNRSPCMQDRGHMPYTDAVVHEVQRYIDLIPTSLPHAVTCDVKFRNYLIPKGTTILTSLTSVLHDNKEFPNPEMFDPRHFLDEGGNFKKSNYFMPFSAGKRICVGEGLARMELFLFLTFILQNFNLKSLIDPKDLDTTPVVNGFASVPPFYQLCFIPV
T4 sequence (P11712 whole entry): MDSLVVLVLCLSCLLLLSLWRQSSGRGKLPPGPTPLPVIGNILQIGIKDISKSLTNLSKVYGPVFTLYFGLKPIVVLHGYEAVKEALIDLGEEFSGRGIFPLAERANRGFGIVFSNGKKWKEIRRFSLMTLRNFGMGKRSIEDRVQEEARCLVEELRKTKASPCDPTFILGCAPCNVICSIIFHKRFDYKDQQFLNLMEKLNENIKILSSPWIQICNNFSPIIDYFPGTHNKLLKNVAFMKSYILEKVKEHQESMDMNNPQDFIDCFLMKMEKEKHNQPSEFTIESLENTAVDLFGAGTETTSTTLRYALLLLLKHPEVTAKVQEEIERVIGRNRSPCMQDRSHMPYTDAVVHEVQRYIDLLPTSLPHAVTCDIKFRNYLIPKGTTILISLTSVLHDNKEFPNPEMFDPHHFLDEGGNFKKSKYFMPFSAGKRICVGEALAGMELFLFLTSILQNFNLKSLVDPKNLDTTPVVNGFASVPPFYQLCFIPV
Sequence of Cytochrome P450 3A4 (P08684 whole entry): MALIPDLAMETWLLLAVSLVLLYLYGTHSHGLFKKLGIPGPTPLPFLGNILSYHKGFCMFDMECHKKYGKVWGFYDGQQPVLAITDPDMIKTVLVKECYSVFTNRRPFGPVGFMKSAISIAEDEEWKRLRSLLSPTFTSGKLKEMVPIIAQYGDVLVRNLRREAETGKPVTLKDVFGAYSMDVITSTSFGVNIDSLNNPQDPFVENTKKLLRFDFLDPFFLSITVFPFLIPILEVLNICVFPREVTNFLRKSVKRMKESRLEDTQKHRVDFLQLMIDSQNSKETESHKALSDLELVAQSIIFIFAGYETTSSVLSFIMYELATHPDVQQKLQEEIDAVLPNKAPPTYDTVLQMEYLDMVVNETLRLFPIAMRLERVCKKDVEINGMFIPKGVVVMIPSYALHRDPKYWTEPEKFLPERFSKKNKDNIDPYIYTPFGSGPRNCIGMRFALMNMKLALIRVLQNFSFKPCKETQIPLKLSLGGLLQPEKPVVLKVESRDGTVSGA

IC50 [1] | SMILES | other results
> 1000 nM | CC(C)(C)OC(=O)Nc1ccc2sc3c(c2c1)CCN(Cc1cccnc1)C3 | –
20.9 nM | Oc1ccc2sc3c(c2c1)CCN(Cc1cccnc1)C3 | IC50 [2]: 23.7 nM; IC50 [3]: 5280 nM; inhibition at 1 µM [4]: 25.4%; inhibition at 10 µM [5]: 71.2%; inhibition at 1 µM [6]: 0%; inhibition at 10 µM [7]: 17.5%; inhibition at 1 µM [8]: 7.9%; inhibition at 10 µM [9]: 71.6%; inhibition at 1 µM [10]: 1.3%; inhibition at 10 µM [11]: 18.9%
517 nM | Brc1ccc2sc3c(c2c1)CCN(Cc1cccnc1)C3 | –
535 nM | CC(C)c1ccncc1CN1CCc2c(sc3ccc(F)cc23)C1 | –
61.1 nM | Fc1ccc2sc3c(c2c1)CCN(Cc1cnccc1C1CC1)C3 | –
> 1000 nM | Fc1ccc2sc3c(c2c1)CCN(Cc1cnccc1-c1ccccc1)C3 | –
229 nM | c1cncc(CN2CCc3c([nH]c4ccccc34)C2)c1 | –
121 nM | Cc1cncc(CN2CCc3c(sc4ccc(F)cc34)C2)c1 | –
257 nM | Cc1ccc2sc3c(c2c1)CCN(Cc1cccnc1)C3 | –
980 nM | C=C(C)c1ccncc1CN1CCc2c(sc3ccc(F)cc23)C1 | –
> 1000 nM | Fc1ccc2sc3c(c2c1)CCN(Cc1ccncc1)C3 | –
257 nM | N#Cc1ccc2sc3c(c2c1)CCN(Cc1cccnc1)C3 | –
> 1000 nM | CNC(=O)c1ccc2sc3c(c2c1)CCN(Cc1cccnc1)C3 | –
115 nM | CC1(C)OB(c2ccc3sc4c(c3c2)CCN(Cc2cccnc2)C4)OC1(C)C | –
